ChEMBL document CHEMBL1139027, “Design and synthesis of potent and subtype-selective PPARalpha agonists” (Bioorg Med Chem Lett, 2006)

Columns and labels:
[1] = biological target: T1, Peroxisome proliferator-activated receptor alpha (Homo sapiens, UniProt Q07869); assay: Binding affinity to human PPAR alpha
T1 sequence (Q07869 whole entry): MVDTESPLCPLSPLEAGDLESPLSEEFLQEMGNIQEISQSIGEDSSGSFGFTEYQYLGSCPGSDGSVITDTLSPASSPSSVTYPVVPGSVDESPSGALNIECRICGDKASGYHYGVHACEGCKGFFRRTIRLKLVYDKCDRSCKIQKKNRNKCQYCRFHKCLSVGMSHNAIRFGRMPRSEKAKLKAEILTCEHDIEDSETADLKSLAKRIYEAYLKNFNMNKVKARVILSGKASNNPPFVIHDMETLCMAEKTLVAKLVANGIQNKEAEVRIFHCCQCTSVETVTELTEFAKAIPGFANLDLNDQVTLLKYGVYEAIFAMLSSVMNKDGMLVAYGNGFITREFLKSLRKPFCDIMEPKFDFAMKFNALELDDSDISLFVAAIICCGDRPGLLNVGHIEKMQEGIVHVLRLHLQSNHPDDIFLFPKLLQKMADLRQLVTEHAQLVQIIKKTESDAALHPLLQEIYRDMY

[2] = biological target: T2, Peroxisome proliferator-activated receptor delta (Homo sapiens, UniProt Q03181); assay: Binding affinity to human PPAR delta
T2 sequence (Q03181 whole entry): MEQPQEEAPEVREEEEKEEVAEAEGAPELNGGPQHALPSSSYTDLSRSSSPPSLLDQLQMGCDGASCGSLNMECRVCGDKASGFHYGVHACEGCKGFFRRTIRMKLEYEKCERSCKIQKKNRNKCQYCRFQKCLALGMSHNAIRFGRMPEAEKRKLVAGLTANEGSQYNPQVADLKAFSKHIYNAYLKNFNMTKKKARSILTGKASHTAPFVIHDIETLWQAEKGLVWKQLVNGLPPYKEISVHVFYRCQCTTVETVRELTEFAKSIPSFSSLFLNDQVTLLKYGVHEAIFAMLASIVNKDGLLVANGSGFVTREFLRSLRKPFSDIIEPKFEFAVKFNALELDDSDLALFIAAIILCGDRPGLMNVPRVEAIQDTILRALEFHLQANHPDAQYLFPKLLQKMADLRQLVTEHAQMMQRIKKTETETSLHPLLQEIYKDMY

[3] = biological target: T3, Peroxisome proliferator-activated receptor gamma (Homo sapiens, UniProt P37231)
T3 sequence (P37231 whole entry): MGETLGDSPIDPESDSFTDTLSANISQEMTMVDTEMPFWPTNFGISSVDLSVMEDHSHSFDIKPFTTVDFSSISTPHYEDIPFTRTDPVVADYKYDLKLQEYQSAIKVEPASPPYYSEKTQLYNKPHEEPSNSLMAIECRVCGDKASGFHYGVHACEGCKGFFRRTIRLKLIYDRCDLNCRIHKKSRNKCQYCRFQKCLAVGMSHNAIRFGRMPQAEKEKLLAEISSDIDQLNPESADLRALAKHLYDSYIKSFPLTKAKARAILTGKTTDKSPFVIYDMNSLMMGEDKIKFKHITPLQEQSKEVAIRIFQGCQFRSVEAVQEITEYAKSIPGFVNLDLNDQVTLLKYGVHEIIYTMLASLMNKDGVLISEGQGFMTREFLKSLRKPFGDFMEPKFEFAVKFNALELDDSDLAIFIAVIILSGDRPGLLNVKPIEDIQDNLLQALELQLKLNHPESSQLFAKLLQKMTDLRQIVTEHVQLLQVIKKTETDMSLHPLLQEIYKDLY

[4] = biological target: T1, Peroxisome proliferator-activated receptor alpha; assay: Transactivation by human PPAR alpha in COS1 cells; assay type: functional, cell-based, COS-1
[5] = biological target: T3, Peroxisome proliferator-activated receptor gamma; assay type: functional, cell-based, COS-1
[6] = biological target: T2, Peroxisome proliferator-activated receptor delta; assay: Transactivation by human PPAR delta in COS1 cells; assay type: functional, cell-based, COS-1
[7] = biological target: Cytochrome P450 2C9 (Homo sapiens, UniProt P11712)
Chain of Cytochrome P450 2C9 (P11712 whole entry): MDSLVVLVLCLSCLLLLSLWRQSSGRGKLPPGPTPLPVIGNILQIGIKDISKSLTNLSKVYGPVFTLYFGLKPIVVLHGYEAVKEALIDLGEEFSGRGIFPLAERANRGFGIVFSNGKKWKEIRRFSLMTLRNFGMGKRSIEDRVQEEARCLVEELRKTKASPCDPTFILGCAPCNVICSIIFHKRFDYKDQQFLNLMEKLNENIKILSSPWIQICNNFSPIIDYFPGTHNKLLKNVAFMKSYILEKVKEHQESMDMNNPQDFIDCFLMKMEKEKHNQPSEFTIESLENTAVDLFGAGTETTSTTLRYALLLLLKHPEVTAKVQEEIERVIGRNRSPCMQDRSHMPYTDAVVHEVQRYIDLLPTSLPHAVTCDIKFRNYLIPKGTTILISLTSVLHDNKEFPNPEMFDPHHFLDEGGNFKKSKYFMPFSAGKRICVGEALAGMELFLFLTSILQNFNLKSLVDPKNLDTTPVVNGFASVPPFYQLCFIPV

[8] = test system: Syrian golden hamster; assay: Decrease in cholesterol level in Golden Syrian hamster at 100 mg/kg, po; assay type: functional, Mesocricetus auratus; parameters: scale not given: the % may be the effect or the level left
How it was run: (§1)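 Male Golden Syrian hamsters (120–150 g, n = 10) on normal rodent chow with free access to water. Sodium salts were given by oral gavage once daily for 9 days in 0.5% methylcellulose vehicle. Serum cholesterol and triglycerides were measured and reported as % change.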

[9] = test system: Syrian golden hamster; assay: Decrease in triglyceride level in Golden Syrian hamster at 100 mg/kg, po; assay type: functional, Mesocricetus auratus; parameters: scale not given: the % may be the effect or the level left; how it was run: as §1
[10] = test system: Canis familiaris; assay: Decrease in cholesterol level in Beagle dog at 50 mg/kg, po; assay type: functional, Canis lupus familiaris; parameters: scale not given: the % may be the effect or the level left
How it was run: (§2)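 Male beagle dogs (12–18 kg, n = 5) fed cholesterol-free chow ad libitum with free access to water. Compounds were suspended in 0.5% methylcellulose and gavaged daily for 14 days. Serum cholesterol is reported as a mean value, with final-day data compared against vehicle control.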

[11] = test system: Canis familiaris; assay: Decrease in cholesterol level in Beagle dog at 4 mg/kg, po; assay type: functional, Canis lupus familiaris; parameters: scale not given: the % may be the effect or the level left; how it was run: as §2

`O=C(O)C(Cc1ccc(OCCCOc2ccc(Oc3ccc(F)cc3)cc2Cl)cc1)c1ccccc1` (centres undefined) was tested, and the IC50 [1] was 262 nM, the IC50 ([2]; read-out: IC50) was 1340 nM and the IC50 [3] was “Not Active”.
For `CCC(CC)(Oc1ccc(OCCCOc2ccc(Oc3ccc(F)cc3)cc2Cl)cc1)C(=O)O`, the IC50 [1] was 22 nM, the IC50 [2] was “Not Active” and the IC50 [3] was “Not Active”. The EC50 ([4]; read-out: EC50) was 2.7 nM and the EC50 ([5]; cos-1) was “Not Active”.
In the case of `CC[C@](C)(Oc1ccc(OCCCOc2ccc(Oc3ccc(F)cc3)cc2Cl)cc1)C(=O)O`, the IC50 [1] is reported as 6 nM, the IC50 ([2]; read-out: IC50) is reported as 1090 nM and the IC50 [3] is reported as “Not Active”. For the same molecule, the EC50 ([4]; read-out: EC50) was 3 nM and the EC50 ([5]; cos-1) was “Not Active”.
In the case of `CC[C@@](C)(Oc1ccc(OCCCOc2ccc(Oc3ccc(F)cc3)cc2Cl)cc1)C(=O)O`, the IC50 [1] is reported as 101 nM, the IC50 ([2]; read-out: IC50) is reported as 2410 nM and the IC50 [3] is reported as “Not Active”. The EC50 ([4]; read-out: EC50) was 20 nM and the EC50 ([5]; read-out: EC50) was > 3000 nM.
In the case of `CCC(C)(Oc1ccc(OCCCOc2ccc(Oc3ccc(F)cc3)cc2Cl)cc1)C(=O)O` (centres undefined), the IC50 [1] is reported as 5 nM, the IC50 [2] is reported as “Not Active” and the IC50 ([3]; read-out: IC50) is reported as 1240 nM. The EC50 ([4]; read-out: EC50) was 2.5 nM and the EC50 ([5]; cos-1) was “Not Active”.
With `CC(C)(Oc1ccc(OCCOc2ccc(Oc3ccc(F)cc3)cc2Cl)cc1)C(=O)O` the EC50 ([1]; read-out: EC50) was 87 nM, the EC50 [2] was “Not Active” and the EC50 [3] was “Not Active”. For the same molecule, the EC50 ([4]; read-out: EC50) was 62 nM, the EC50 ([6]; cos-1) was “Not Active” and the EC50 ([5]; cos-1) was “Not Active”.
`O=C(O)CCc1ccc(OCCCOc2ccc(Oc3ccc(F)cc3)cc2Cl)cc1` was tested, and the IC50 [1] was 675 nM and the IC50 ([2]; read-out: IC50) was > 50 nM.
With `CCC1(CC)C=C(C(F)(F)F)c2cc(Cl)c(OCCCOc3ccc(O[C@](C)(CC)C(=O)O)cc3)cc2O1` the IC50 [1] was 125 nM, the IC50 [2] was “Not Active” and the IC50 [3] was “Not Active”.
`CC[C@@](C)(Oc1ccc(OCCCOc2ccc3c(C(F)(F)F)cc(=O)oc3c2Cl)cc1)C(=O)O` was tested, and the IC50 [1] was 157 nM, the IC50 ([2]; read-out: IC50) was 3270 nM and the IC50 [3] was “Not Active”.
In the case of `CC[C@@](C)(Cc1ccc(OCCCOc2ccccc2Cl)cc1)C(=O)O`, the IC50 [1] is reported as 42 nM, the IC50 ([2]; read-out: IC50) is reported as 4630 nM and the EC50 ([4]; read-out: EC50) is reported as 54.1 nM.
Molecule `CCCc1cc(Oc2ccc(F)cc2)ccc1OCCCOc1ccc(OC(C)(C)C(=O)O)cc1` has an EC50 ([1]; read-out: EC50) of 110 nM, an EC50 ([2]; read-out: EC50) of 106 nM and an EC50 ([4]; read-out: EC50) of 51 nM. The EC50 ([6]; read-out: EC50) was 55 nM.
In the case of `CC[C@@](C)(Cc1ccc(OCCCOc2ccc3c(C(F)(F)F)cc(=O)oc3c2C)cc1)C(=O)O`, the IC50 [1] is reported as 49 nM, the IC50 ([2]; read-out: IC50) is reported as 134 nM and the IC50 [3] is reported as “Not Active”. For the same molecule, the EC50 ([4]; read-out: EC50) was 10 nM.
For `CCC(Cc1ccc(OCCCOc2ccc(Oc3ccc(F)cc3)cc2Cl)cc1)C(=O)O` (centres undefined), the IC50 [1] was 156 nM, the IC50 ([2]; read-out: IC50) was 1170 nM and the IC50 [3] was “Not Active”.
For `CC(Cc1ccc(OCCCOc2ccc(Oc3ccc(F)cc3)cc2Cl)cc1)C(=O)O` (centres undefined), the IC50 [1] was 208 nM, the IC50 ([2]; read-out: IC50) was 4070 nM and the IC50 [3] was “Not Active”.
`CC[C@@](C)(Cc1ccc(OCCCOc2ccc(CC(F)(F)F)cc2Cl)cc1)C(=O)O` was tested, and the IC50 [1] was < 1 nM, the IC50 ([2]; read-out: IC50) was > 70000 nM and the IC50 ([3]; read-out: IC50) was > 6000 nM. The EC50 ([4]; read-out: EC50) was < 1 nM, the EC50 ([5]; cos-1) was “Not Active” and the IC50 [7] was < 50 nM.
With `CC[C@@](C)(Cc1ccc(OCCCOc2ccc3c(C)cc(O)nc3c2)cc1)C(=O)O` the IC50 [1] was 6090 nM, the IC50 [2] was “Not Active” and the IC50 [3] was “Not Active”.
`CC(C)(Oc1ccc(OCCCOc2ccc(Oc3ccc(F)cc3)cc2Cl)cc1)C(=O)O` was tested, and the IC50 [1] was 30 nM, the IC50 ([2]; read-out: IC50) was 2390 nM and the EC50 ([4]; read-out: EC50) was 20 nM. The EC50 ([6]; read-out: EC50) was > 3000 nM.
`CCCc1cc(Oc2ccc(F)cc2)ccc1OCCCOc1ccc(C2SC(=O)NC2=O)cc1` (centres undefined) was tested, and the EC50 [1] was “Not Active”, the EC50 [2] was “Not Active” and the EC50 ([4]; cos-1) was “Not Active”. For the same molecule, the EC50 ([6]; cos-1) was “Not Active”.
With `CC(C)(Oc1ccc(OCCCCOc2ccc(Oc3ccc(F)cc3)cc2Cl)cc1)C(=O)O` the EC50 ([1]; read-out: EC50) was 66 nM, the EC50 ([2]; read-out: EC50) was 545 nM and the EC50 ([4]; read-out: EC50) was 35 nM. For the same molecule, the EC50 ([6]; read-out: EC50) was 284 nM.
In the case of `CC(C)(Oc1cccc(OCCCOc2ccc(Oc3ccc(F)cc3)cc2Cl)c1)C(=O)O`, the EC50 ([1]; read-out: EC50) is reported as 36 nM, the EC50 [3] is reported as “Not Active” and the EC50 ([4]; read-out: EC50) is reported as 21 nM.
In the case of `CCCC(Cc1ccc(OCCCOc2ccc(Oc3ccc(F)cc3)cc2Cl)cc1)C(=O)O` (centres undefined), the IC50 [1] is reported as 130 nM, the IC50 ([2]; read-out: IC50) is reported as 1130 nM and the IC50 [3] is reported as “Not Active”. The EC50 ([4]; read-out: EC50) was 454 nM.
For `O=C(O)C(Cc1ccc(OCCCOc2ccc(Oc3ccc(F)cc3)cc2Cl)cc1)C1CCC1` (centres undefined), the IC50 [1] was 116 nM, the IC50 ([2]; read-out: IC50) was 1350 nM and the IC50 [3] was “Not Active”. The EC50 ([4]; read-out: EC50) was 15 nM and the EC50 ([5]; cos-1) was “Not Active”.
`CC(C)(Oc1ccccc1OCCCOc1ccc(Oc2ccc(F)cc2)cc1Cl)C(=O)O` was tested, and the EC50 [1] was “Not Active”, the EC50 [2] was “Not Active” and the EC50 [3] was “Not Active”.
`CC(C)OC(=O)C(C)(C)Oc1ccc(C(=O)c2ccc(Cl)cc2)cc1` [FENOFIBRATE] showed an Activity [8] of -31%, an Activity [9] of -30% and an Activity [10] of -18%.
`CCC(C)(C)C(=O)O[C@H]1C[C@@H](C)C=C2C=C[C@H](C)[C@H](CC[C@@H]3C[C@@H](O)CC(=O)O3)[C@H]21` [SIMVASTATIN] showed an Activity [11] of -19%.
